Here are results for two compounds from ChEMBL document CHEMBL2390828, “Synthesis and biological characterization of spiro[2H-(1,3)-benzoxazine-2,4'-piperidine] based histone deacetylase inhibitors” (Eur J Med Chem, 2013).

Active and inactive are the calls of the source. The calls are words filed in the database; no cut-off is given here. Where only a bound is given, the exact number is not on record here.

Series [1] in a line: Solubility of the compound at pH 7.4. Type of series: physicochemical. The note with it: buffer.
A short description of series [2]: AUC (0 to infinity) in CD1 mouse at 15 mg/kg, po. It counts as ADME, organism-based. On the set-up: time infinity, dose 15 mg/kg, route oral. The note with it: plasma. The method, boiled down:
(§1)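 CD-1 mice got single doses of 5 mg/kg iv or 15 mg/kg orally. The iv vehicle was water with 3% DMSO and 9.7% encapsin. The oral vehicle was water with 5% DMSO and 9.5% encapsin. Plasma PK parameters were calculated, including AUC0–∞, clearance, half-life, Vss, cmax and oral bioavailability.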

The subject of a further series is K562. Put plainly: Cytotoxicity against human K562 cells. Type of series: functional, cell-based.
Series [3] relates to HCT-116. Put plainly: Induction of apoptosis in human HCT116 cells assessed as increase in sub-G1 population after 24 hrs by propidium iodide staining-based FACS analysis. It counts as functional, cell-based. A digest of the protocol: (§2)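 HCT116 colon carcinoma cells were exposed to several concentrations for 24 h. Cell-cycle profiles were read by flow cytometry, with G0/G1, G2/M and sub-G1 fractions scored.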

Series [4] deals with HCT-116. Description: Cytotoxicity against human HCT116 cells. Type of series: functional, cell-based.
Series [5] can be described thus: AUC (0 to infinity) in CD1 mouse at 5 mg/kg, iv. The arrangement: time infinity, dose 5 mg/kg, route intravenous. It counts as ADME, organism-based. The following applies: plasma. A digest of the protocol: as §1
Series [6] addresses Histone deacetylase (Homo sapiens) (UniProt Q13547+O15379+Q9UBN7+Q92769+Q9UQL6+Q8WUI4+Q9BY41+Q96DB2+P56524+Q9UKV0+Q969S8). Put plainly: Inhibition of HDAC in human K562 cells assessed as increase in histone acetylation level after 2 to 8 hrs by flow cytometry. Type of series: cell-based. The method, boiled down: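 K562 cells were treated at 0.1, 0.5, 1 and 3 µM. Histone acetylation was measured by flow cytometry and reported as the ratio of acetylation level in treated over control cells.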
(In general: In flow cytometry, cells or beads pass a laser one at a time.)

For series [7], the target named is T1, Protein deacetylase HDAC6 (Homo sapiens, UniProt Q9UBN7).
T1 sequence (Q9UBN7 whole entry): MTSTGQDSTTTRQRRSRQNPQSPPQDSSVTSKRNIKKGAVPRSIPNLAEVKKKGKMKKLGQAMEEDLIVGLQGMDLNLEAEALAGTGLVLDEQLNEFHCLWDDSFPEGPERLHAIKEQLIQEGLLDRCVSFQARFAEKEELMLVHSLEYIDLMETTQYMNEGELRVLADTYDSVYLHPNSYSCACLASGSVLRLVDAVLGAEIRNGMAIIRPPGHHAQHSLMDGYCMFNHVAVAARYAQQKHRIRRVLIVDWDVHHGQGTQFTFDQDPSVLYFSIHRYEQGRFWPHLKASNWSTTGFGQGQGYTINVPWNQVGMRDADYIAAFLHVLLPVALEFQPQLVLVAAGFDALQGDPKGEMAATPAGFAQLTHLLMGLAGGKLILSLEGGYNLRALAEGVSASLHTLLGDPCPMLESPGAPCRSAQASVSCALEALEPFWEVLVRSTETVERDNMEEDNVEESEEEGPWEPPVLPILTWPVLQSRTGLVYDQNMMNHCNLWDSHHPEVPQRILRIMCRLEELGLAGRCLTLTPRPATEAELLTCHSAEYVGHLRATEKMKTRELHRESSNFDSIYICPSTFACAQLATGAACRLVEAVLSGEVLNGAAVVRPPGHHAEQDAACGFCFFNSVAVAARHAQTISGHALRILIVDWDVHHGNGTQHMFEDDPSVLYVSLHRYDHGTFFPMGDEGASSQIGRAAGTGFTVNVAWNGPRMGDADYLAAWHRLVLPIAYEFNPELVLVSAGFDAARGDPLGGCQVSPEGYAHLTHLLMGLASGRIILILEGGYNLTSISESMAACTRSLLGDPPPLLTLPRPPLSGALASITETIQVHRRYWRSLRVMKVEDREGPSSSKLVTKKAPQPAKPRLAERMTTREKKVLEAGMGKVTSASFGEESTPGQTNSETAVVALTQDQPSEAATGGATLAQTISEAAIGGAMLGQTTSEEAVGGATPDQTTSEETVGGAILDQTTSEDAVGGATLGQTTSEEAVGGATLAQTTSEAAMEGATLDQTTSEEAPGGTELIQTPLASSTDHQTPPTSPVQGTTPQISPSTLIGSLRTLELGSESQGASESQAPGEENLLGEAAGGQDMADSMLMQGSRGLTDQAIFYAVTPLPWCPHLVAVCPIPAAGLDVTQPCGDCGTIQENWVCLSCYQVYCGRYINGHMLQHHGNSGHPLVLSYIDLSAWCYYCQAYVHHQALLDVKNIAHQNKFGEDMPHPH
Put plainly: Inhibition of HDAC6 (unknown origin).

Series [8] has as its system HCT-116. Description: Cell cycle arrest in human HCT116 cells assessed as accumulation at G0/G1 phase at lower dose after 24 hrs by propidium iodide staining-based FACS analysis. It counts as functional. The method, boiled down: as §2
Series [9] is described as follows: Tmax in CD1 mouse at 5 mg/kg, iv and 15 mg/kg, po. It counts as ADME, organism-based. The following applies: in vivo. A digest of the protocol:
as §1

The test system of series [10] is HCT-116. Put plainly: Antitumor activity against human HCT116 cells […] in CD1 mouse at 150 mg/kg, po administered 5 days a week for 2 weeks relative to control. Type of series: functional. A digest of the protocol: (§3)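 Female CD-1 nude mice received 5 × 10⁶ HCT116 cells subcutaneously in the flank. Once tumours reached 100 mm³, dosing was 75 or 150 mg/kg orally, once daily, 5 days/week for 2 weeks. Tumour volume and body weight were followed. Tumour/control (T/C) ratio was calculated against vehicle controls.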

Series [11] in a line: Metabolic stability in human liver microsomes after 30 mins by LC-MS/MS analysis. It counts as ADME, Microsome. The note with it: read-out: Stability. A digest of the protocol:
(§4)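 Compounds were incubated with mouse or human liver microsomal preparation for 30 min at 37 °C. The reaction was stopped with CH3CN. Unmetabolized compound was quantified by LC-MS/MS in MRM mode and reported as percent remaining. Replicates n ≥ 2, mean values given.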
For orientation: Microsomes from liver hold many membrane-bound enzymes, among them those of drug oxidation.

Another series has as its target Histone deacetylase 3 (Homo sapiens, UniProt O15379). Description: Inhibition of HDAC3 (unknown origin).
Series [12] concerns HCT-116. Put plainly: Antitumor activity against human HCT116 cells […] in po dosed CD1 mouse administered 5 days a week for 2 weeks relative to control. It counts as functional, organism-based. The method, boiled down:
as §3

A short description of series [13]: Permeability from apical to basolateral side across human Caco2 cells after 2 hrs by LC-MS analysis. The following applies: Caco-2, read-out: permeability. It counts as ADME, cell-based.
A short description of series [14]: Metabolic stability in mouse liver microsomes after 30 mins by LC-MS/MS analysis. Type of series: ADME, Microsome. The note with it: read-out: Stability. The method, boiled down: as §4
Series [15] in a line: Terminal half life in CD1 mouse at 5 mg/kg, iv and 15 mg/kg, po. It counts as ADME, organism-based. The note with it: in vivo, read-out: beta t1/2 (converted). The method, boiled down:
as §1

The next series has as its target Histone deacetylase. Put plainly: Inhibition of HDAC in human Hela cell nuclear extract after 15 mins. It counts as protein assay.
Series [16] deals with HCT-116. Put plainly: Antitumor activity against human HCT116 cells […] in CD1 mouse at 75 mg/kg, po administered 5 days a week for 2 weeks relative to control. It counts as functional. The method, boiled down:
as §3

Series [17] can be described thus: Clearance in CD1 mouse at 5 mg/kg, iv and 15 mg/kg, po. Type of series: ADME, organism-based. The following applies: in vivo. The method, boiled down: as §1
Series [18] has as its target T2, Voltage-gated inwardly rectifying potassium channel KCNH2 (Homo sapiens, UniProt Q12809). Description: Inhibition of human ERG channel.
Series [19] relates to Mus musculus. Put plainly: Inhibition of HDAC in human HCT116 cells […] in CD1 mouse at 75 to 150 mg/kg, po administered 5 days a week for 2 weeks by immunohistochemistry relative to control. It counts as functional, organism-based. The following applies: HCT-116. The method, boiled down: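 Tumours came from HCT116 xenograft-bearing CD-1 nude mice dosed orally at 75 or 150 mg/kg once daily, 5 days/week for 2 weeks. Sections were taken at the end of treatment from vehicle and treated mice. Histone acetylation was stained by immunohistochemistry (anti-acetyl H4 clone T25, 1:13,000) and scored by positive cells and signal intensity.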

Series [20] is described as follows: Cmax in CD1 mouse at 15 mg/kg, po. The note with it: CD1, mouse, in vivo.
Series [21] concerns Mus musculus. Description: Toxicity in CD1 mouse xenografted with human HCT116 cells assessed as body weight change at 75 to 150 mg/kg, po qd administered 5 days a week for 2 weeks. On the set-up: dose 75-150 mg/kg, route oral. The following applies: in vivo. It counts as organism-based, HCT-116. The method, boiled down: as §3
For orientation: Xenograft models place foreign cells or tissue in a host animal.

Series [22] is described as follows: Cmax in CD1 mouse at 5 mg/kg, iv. The note with it: in vivo. It counts as ADME, organism-based. On the set-up: dose 5 mg/kg, route intravenous. A digest of the protocol: as §1
A short description of series [23]: Oral bioavailability in CD1 mouse at 15 mg/kg. The note with it: in vivo.
The target of another series is Histone deacetylase 2 (Homo sapiens, UniProt Q92769). Description: Inhibition of HDAC2 (unknown origin).
Sequence of Histone deacetylase 2 (Q92769 whole entry): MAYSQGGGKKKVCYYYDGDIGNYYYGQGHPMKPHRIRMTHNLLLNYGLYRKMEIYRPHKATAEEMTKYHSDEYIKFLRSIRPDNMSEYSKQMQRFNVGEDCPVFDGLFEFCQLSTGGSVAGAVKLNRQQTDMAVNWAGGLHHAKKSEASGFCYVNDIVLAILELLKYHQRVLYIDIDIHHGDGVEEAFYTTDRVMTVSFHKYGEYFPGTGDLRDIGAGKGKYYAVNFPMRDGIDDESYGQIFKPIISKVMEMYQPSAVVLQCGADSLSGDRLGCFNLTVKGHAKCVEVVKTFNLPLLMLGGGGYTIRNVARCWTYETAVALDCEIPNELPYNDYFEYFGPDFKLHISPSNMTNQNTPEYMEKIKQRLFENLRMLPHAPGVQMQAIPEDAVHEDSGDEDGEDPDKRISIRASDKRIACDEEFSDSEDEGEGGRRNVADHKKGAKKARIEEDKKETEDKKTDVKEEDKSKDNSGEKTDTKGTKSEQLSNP
Series [24] relates to HCT-116. Description: Cell cycle arrest in human HCT116 cells assessed as accumulation at G2/M phase at higher dose after 24 hrs by propidium iodide staining-based FACS analysis. Type of series: functional. The method, boiled down:
as §2

The subject of the next series is A549. Put plainly: Cytotoxicity against human A549 cells. Type of series: functional, cell-based.
Series [25] can be described thus: Volume of distribution at steady state in CD1 mouse at 5 mg/kg, iv and 15 mg/kg, po. It counts as ADME, organism-based. The note with it: in vivo, read-out: Vdss. The method, boiled down: as §1
The subject of series [26] is Mus musculus. Description: Cmax in CD1 mouse at 15 mg/kg, po. The following applies: mouse, in vivo.
The target of series [27] is T2, Voltage-gated inwardly rectifying potassium channel KCNH2. Put plainly: Displacement of [3H]astemizole from human ERG channel transfected in HEK293 cells after 60 mins by liquid scintillation counting analysis. It counts as cell-based.

Sequence of Histone deacetylase 3 (O15379 whole entry): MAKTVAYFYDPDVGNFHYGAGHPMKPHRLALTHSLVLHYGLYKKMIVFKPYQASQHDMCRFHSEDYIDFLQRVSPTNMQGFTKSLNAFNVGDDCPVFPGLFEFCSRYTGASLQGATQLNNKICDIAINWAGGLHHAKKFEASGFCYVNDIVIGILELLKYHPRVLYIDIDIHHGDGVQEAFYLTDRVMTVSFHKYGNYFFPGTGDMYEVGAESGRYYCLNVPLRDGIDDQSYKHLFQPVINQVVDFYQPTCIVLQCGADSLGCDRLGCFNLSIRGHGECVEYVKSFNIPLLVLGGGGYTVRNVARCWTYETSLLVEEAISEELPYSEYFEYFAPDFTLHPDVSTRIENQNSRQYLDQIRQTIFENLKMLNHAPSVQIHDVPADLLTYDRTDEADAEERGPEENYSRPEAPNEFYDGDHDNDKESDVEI
T2 sequence (Q12809 whole entry): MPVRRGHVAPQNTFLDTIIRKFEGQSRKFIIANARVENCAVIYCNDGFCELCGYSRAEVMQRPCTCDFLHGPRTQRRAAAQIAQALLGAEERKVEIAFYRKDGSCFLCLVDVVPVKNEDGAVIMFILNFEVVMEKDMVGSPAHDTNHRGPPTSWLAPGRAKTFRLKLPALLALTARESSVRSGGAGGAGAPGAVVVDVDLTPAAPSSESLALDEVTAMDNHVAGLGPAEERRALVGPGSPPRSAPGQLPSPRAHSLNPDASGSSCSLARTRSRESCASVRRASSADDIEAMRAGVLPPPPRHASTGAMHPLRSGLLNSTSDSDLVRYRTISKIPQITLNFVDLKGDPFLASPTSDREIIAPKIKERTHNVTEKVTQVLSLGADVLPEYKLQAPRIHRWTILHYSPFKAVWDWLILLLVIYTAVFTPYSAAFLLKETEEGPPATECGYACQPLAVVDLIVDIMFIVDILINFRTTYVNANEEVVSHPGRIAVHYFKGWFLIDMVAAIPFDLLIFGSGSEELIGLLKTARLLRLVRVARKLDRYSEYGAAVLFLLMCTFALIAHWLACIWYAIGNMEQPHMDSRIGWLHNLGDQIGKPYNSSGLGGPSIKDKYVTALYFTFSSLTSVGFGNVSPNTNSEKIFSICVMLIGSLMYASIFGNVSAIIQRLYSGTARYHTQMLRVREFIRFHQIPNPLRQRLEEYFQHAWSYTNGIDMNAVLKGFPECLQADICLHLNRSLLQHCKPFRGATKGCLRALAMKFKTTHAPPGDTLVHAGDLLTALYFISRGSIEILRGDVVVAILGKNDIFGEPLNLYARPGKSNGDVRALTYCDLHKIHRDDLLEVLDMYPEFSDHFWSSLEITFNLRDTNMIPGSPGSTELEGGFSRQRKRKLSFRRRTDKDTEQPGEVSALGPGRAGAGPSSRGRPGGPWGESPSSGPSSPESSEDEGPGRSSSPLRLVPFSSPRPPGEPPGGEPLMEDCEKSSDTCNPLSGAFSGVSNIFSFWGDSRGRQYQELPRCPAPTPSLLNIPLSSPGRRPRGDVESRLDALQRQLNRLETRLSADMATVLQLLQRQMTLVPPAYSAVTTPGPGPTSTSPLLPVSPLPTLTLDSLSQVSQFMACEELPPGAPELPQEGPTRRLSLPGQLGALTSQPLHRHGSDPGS

Broadly, the solubility is how much of the substance goes into solution per volume. For orientation: AUC(0-inf) means the area under the concentration-time curve extrapolated to infinity. As usually defined, the IC50 is the point on the concentration scale where inhibition reaches its midpoint. Read a low IC50 as greater potency in that assay. One may read the Tmax as the time at which the peak concentration occurs. The Cmax is the maximum level reached in the sampled fluid or tissue. For orientation: bioavailability means the share of a dose that reaches the circulation, judged against a reference dose that is usually intravenous. A high value points to good availability. `O=C(/C=C/c1ccc2c(c1)C(=O)NC1(CCN(Cc3ccccc3)CC1)O2)NO`: the solubility in series [1] was > 200 µM. The values for the area under the curve AUC(0-inf) in series [2] and in series [5] were 1960 ng·h/mL and 1530 ng·h/mL, respectively. Besides, the IC50 was 582 nM in the series with K562; 515 nM in the series on HCT-116 [4]; 110 nM in series [7]; 87 nM against Histone deacetylase 3; 83 nM at Histone deacetylase; 192 nM at Histone deacetylase 2. The compound further returned a half-maximal inhibitory concentration (IC50) with A549 of 1410 nM. Also, the figures for the Activity entry in the series on HCT-116 [3], with HCT-116 [12] and in the series on Mus musculus [21] were “Dose-dependent effect”, “Dose-dependent effect” and “Non-toxic”, respectively. Also, the inhibition entry in [6] was “Dose-dependent effect”. Besides, the result with HCT-116 [8] and in the series on HCT-116 [24] was Active. The Tmax in series [9] is 0.25 h. The T/C in the series with HCT-116 [10] is 0.33; in the series with HCT-116 [16] it was 0.59. Further, the remaining at 0.5 h in series [11] is 77%; in series [14], 75%. Further, in series [13], the Papp A→B at 2 h came to 0.4 ×10⁻⁶ cm/s. In addition, in [15], the half-life is 13.4 h. Moreover, the clearance in [17] was 54.5 mL/min/kg. Moreover, the “inhibition (INH)” value in series [18] is 54%. Also, the inhibition result with Mus musculus [19] is “Active”. The Cmax in series [20] was found to be 2710 nM; in [22] it was 13500 nM. In [23], this compound yielded a bioavailability of 42.8%. Besides, the Vd in [25] turned out to be 8.5 L/kg.

As for `O=C(/C=C/c1ccc2c(c1)C(=O)CC1(CCN(Cc3ccccc3)CC1)O2)NO`, the IC50 came out at 103 nM in [7], 65 nM at Histone deacetylase 3, 270 nM against Histone deacetylase 2 and 3810 nM in [27]. Moreover, the values for the remaining at 0.5 h in series [11] and in series [14] were 55% and 32%, respectively. In addition, in series [13], the Papp A→B at 2 h came out at 5.6 ×10⁻⁶ cm/s. The highest level in the series on Mus musculus [26] (Cmax) was 823 nM. In addition, in [23], the bioavailability was 31.5%.
